ChEMBL document CHEMBL3774374, “The Effect of Small Molecules on Sterol Homeostasis: Measuring 7-Dehydrocholesterol in Dhcr7-Deficient Neuro2a Cells and Human Fibroblasts” (J Med Chem, 2016)
Activity calls are given as the source filed them. The rule behind the calls is not given here.

Assays:
[1] = target: T1, Delta(24)-sterol reductase (Mus musculus) (UniProt Q8VCH6); assay: Inhibition of C-24 reductase in Dhcr7-deficient mouse Neuro2a cells assessed as increase in desmosterol levels at 1 uM by LC-MS/GC-MS analysis; format: cell-based
T1 sequence (whole entry): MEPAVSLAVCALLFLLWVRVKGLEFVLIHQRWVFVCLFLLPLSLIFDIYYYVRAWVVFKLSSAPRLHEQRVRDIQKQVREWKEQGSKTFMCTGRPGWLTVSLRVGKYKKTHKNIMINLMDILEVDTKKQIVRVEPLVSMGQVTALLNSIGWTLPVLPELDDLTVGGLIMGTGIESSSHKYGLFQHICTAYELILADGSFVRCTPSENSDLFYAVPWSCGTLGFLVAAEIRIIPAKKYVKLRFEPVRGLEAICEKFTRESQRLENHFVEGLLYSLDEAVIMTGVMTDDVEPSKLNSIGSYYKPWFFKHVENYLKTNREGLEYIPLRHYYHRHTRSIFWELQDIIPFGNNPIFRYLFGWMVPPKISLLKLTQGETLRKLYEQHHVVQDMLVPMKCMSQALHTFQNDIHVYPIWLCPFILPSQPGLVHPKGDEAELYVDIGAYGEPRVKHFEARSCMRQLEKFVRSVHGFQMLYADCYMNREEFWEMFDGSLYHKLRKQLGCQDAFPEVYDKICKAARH
Outline: (§1)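 Dhcr7-deficient Neuro2a cells (13000/well, 0.5% FBS medium) on predeposited compound, 24 h at 37 °C. Hoechst-stained and imaged to count cells. Lysed in methanol containing isotope-labelled sterol standards, derivatized with PTAD 20 min at RT, then isocratic C18 UPLC-MS/SRM. Remaining extract silylated with BSTFA for GC-MS, quantified against d7-cholesterol. Follow-up runs in triplicate.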

[2] = target: T1, Delta(24)-sterol reductase (Mus musculus); assay: Inhibition of C-24 reductase in Dhcr7-deficient mouse Neuro2a cells assessed as increase in zymosterol levels at 1 uM by LC-MS/GC-MS analysis; format: cell-based; outline: as §1
[3] = target: T1, Delta(24)-sterol reductase (Mus musculus); assay: Inhibition of DR24 in Dhcr7-deficient mouse Neuro2a cells assessed as decrease in 7-DHC levels at 1 uM by LC-MS/GC-MS analysis; format: cell-based; outline: as §1
[4] = target: T1, Delta(24)-sterol reductase (Mus musculus); assay: Inhibition of DR24 in mouse Neuro2a cells assessed as decrease in 7-DHC levels at 1 uM by LC-MS/GC-MS analysis; format: cell-based
Outline: (§2)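 Control Neuro2a cells (10000/well, 0.5% FBS) on compound, 24 h. Hoechst cell count, then methanol lysis with labelled standards (d7-7-DHC, 13C3-desmosterol, 13C3-lanosterol), PTAD derivatization 20 min at RT, UPLC-MS SRM. GC-MS of silylated extract for further sterols.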

[5] = target: T2, 3-beta-hydroxysteroid-Delta(8),Delta(7)-isomerase (Mus musculus) (UniProt P70245); assay: Inhibition of delta 8-7 isomerase in mouse Neuro2a cells assessed as decrease in 7-DHC levels at 1 uM by LC-MS/GC-MS analysis; format: cell-based; outline: as §2
T2 sequence (whole entry): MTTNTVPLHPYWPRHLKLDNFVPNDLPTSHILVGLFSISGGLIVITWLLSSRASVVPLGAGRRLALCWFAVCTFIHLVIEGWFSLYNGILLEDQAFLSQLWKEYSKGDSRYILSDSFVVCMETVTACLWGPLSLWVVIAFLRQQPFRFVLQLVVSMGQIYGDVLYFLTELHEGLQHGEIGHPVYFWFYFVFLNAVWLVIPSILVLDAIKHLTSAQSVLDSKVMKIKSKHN

[6] = target: T2, 3-beta-hydroxysteroid-Delta(8),Delta(7)-isomerase (Mus musculus); assay: Inhibition of delta 8-7 isomerase in Dhcr7-deficient mouse Neuro2a cells assessed as decrease in 7-DHC levels at 1 uM by LC-MS/GC-MS analysis; format: cell-based; outline: as §1
[7] = tested on: N2a; assay: Change in cholesterol level in Dhcr7-deficient mouse Neuro2a cells at 100 nM by LC-MS/GC-MS analysis; format: functional, cell-based
Outline: (§3)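 Follow-up (verification) assay in 96-well plates, run as the 384-well screen, in triplicate, at varying compound concentrations. Cells counted by Hoechst imaging, washed with PBS, then lysed in MeOH with BHT/TPP and isotope standards (d7-Chol, d7-7-DHC, 13C3-Des, 13C3-Lan). Sterols derivatised with PTAD for 20 min at RT and quantified by C18 UPLC-MS (SRM). Remaining sample silylated with BSTFA and run on GC-MS, quantified against d7-Chol.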

[8] = target: T1, Delta(24)-sterol reductase (Mus musculus); assay: Inhibition of DR24 in Dhcr7-deficient mouse Neuro2a cells assessed as increase in lanosterol levels at 100 nM by LC-MS/GC-MS analysis; format: cell-based; outline: as §3
[9] = target: T1, Delta(24)-sterol reductase (Mus musculus); assay: Inhibition of DR24 in Dhcr7-deficient mouse Neuro2a cells assessed as increase in desmosterol levels at 100 nM by LC-MS/GC-MS analysis; format: cell-based; outline: as §3
[10] = target: T3, Delta(24)-sterol reductase (Homo sapiens) (UniProt Q15392); assay: Inhibition of DR24 in human SLOS fibroblasts assessed as decrease in 7-DHC levels at 10 nM after 5 days by LC-MS/GC-MS analysis
T3 sequence (whole entry): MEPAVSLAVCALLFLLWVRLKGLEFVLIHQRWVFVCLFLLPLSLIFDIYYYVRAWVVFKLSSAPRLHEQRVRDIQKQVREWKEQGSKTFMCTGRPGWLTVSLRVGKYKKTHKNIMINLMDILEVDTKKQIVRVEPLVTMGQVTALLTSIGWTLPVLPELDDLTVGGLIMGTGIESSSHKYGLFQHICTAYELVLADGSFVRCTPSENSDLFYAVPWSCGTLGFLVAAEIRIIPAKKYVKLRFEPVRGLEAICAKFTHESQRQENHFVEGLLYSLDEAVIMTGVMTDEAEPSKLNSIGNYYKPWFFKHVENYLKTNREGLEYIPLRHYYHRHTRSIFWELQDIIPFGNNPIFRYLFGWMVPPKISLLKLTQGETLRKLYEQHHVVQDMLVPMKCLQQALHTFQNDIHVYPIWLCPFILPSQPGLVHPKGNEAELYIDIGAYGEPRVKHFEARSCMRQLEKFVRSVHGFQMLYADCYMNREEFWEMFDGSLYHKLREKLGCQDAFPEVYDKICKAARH
Outline: (§4)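 SLOS patient skin fibroblasts (passage 8–20) grown in 96-well plates in delipidated serum with compound for 5 days; three different SLOS lines. Sterols quantified by PTAD-derivatized UPLC-MS plus GC-MS; 7-DHC expressed as percentage of untreated cells.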

[11] = Cytotoxicity against human SLOS fibroblasts at 5 uM after 5 days by Cell Titer assay; format: cell-based; conditions: fibroblast, 120 h
[12] = tested on: Fibroblast; assay: Decrease in cholesterol levels in human SLOS fibroblasts at 10 nM after 5 days by LC-MS/GC-MS analysis; format: functional, cell-based; outline: as §4
[13] = target: 3-beta-hydroxysteroid-Delta(8),Delta(7)-isomerase (Homo sapiens) (UniProt Q15125); assay: Inhibition of delta 8-7 isomerase in human SLOS fibroblasts assessed as decrease in 7-DHC levels at 10 nM after 5 days by LC-MS/GC-MS analysis; outline: as §4
[14] = target: T2, 3-beta-hydroxysteroid-Delta(8),Delta(7)-isomerase (Mus musculus); assay: Inhibition of delta 8-7 isomerase in Dhcr7-deficient mouse Neuro2a cells assessed as decrease in 7-DHC levels at 200 nM after 24 hrs by LC-MS analysis; format: cell-based
Outline: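 384-well screen: Dhcr7-deficient Neuro2a cells (13000/well) dispensed in 0.5% FBS medium onto predeposited compound (five wells each at 20 and 200 nM) and incubated 24 h at 37 °C. Nuclei Hoechst-stained and counted by automated imaging. Cells lysed in MeOH with deuterated and 13C standards, then derivatised with PTAD for 20 min at RT. 7-DHC measured by isocratic UPLC-MS (SRM) and expressed as pg per cell; DMSO wells served as controls.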

[15] = target: T1, Delta(24)-sterol reductase (Mus musculus); assay: Inhibition of DR24 in Dhcr7-deficient mouse Neuro2a cells assessed as decrease in 7-DHC levels at 200 nM after 24 hrs by LC-MS analysis; format: cell-based
Outline: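 384-well screen: Dhcr7-deficient Neuro2a cells (13000/well, 0.5% FBS) with compound at 20 or 200 nM (five wells each), 24 h at 37 °C. Cells counted after Hoechst imaging, then methanol lysis with d7-7-DHC standard, PTAD derivatization 20 min at RT, UPLC-MS SRM (7-DHC 560→365). Read-out is pg 7-DHC per cell.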

[16] = tested on: N2a; assay: Increase in lanosterol levels in Dhcr7-deficient mouse Neuro2a cells at 1 uM by LC-MS analysis; format: functional, cell-based; outline: as §1
[17] = tested on: Fibroblast; assay: Increase in lanosterol levels in human SLOS fibroblasts at 1 uM by LC-MS/GC-MS analysis; format: functional, cell-based; outline: as §4
[18] = target: T2, 3-beta-hydroxysteroid-Delta(8),Delta(7)-isomerase (Mus musculus); assay: Inhibition of delta 8-7 isomerase in Dhcr7-deficient mouse Neuro2a cells assessed as decrease in cholesterol levels at 1 uM by LC-MS/GC-MS analysis; format: cell-based; outline: as §3
[19] = target: T2, 3-beta-hydroxysteroid-Delta(8),Delta(7)-isomerase (Mus musculus); assay: Inhibition of delta 8-7 isomerase in Dhcr7-deficient mouse Neuro2a cells assessed as increase in zymostenol levels at 1 uM by LC-MS/GC-MS analysis; format: cell-based; outline: as §3
[20] = target: T2, 3-beta-hydroxysteroid-Delta(8),Delta(7)-isomerase (Mus musculus); assay: Inhibition of delta 8-7 isomerase in Dhcr7-deficient mouse Neuro2a cells assessed as increase in zymosterol levels at 1 uM by LC-MS/GC-MS analysis; format: cell-based; outline: as §3

Sequence of 3-beta-hydroxysteroid-Delta(8),Delta(7)-isomerase (Homo sapiens) (Q15125 whole entry): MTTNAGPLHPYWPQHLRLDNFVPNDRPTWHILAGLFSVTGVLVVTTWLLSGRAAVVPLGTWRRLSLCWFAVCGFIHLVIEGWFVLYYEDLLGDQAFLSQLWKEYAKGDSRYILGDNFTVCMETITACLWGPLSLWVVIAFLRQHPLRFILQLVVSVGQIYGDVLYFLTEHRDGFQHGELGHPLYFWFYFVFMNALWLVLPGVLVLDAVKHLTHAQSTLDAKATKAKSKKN

Row | SMILES | inhibition [3] | Decrease in 7-DHC levels (active/inactive call) [4] | Activity (decrease in 7-DHC levels) [5] | inhibition [6] | inhibition [10] | Activity [11] | Activity [12] | inhibition [13] | further results
1 | Oc1ccc2c(c1)CC[C@H](c1ccccc1)[C@@H]2c1ccc(OCCN2CCCC2)cc1 | Active | Active | Active | Active | – | – | – | – | inhibition [1]: Active; inhibition [2]: Active
2 | CCC(COC(=O)c1cc(OC)c(OC)c(OC)c1)(c1ccccc1)N(C)C (stereo not drawn) | Active | – | – | – | – | – | – | – | Activity [7]: inactive; inhibition [8]: Active; inhibition [9]: Active
3 | Cc1c(-c2ccc(O)cc2)n(Cc2ccc(OCCN3CCCCCC3)cc2)c2ccc(O)cc12 [BAZEDOXIFENE] | Active | Active | Active | Active | Active | Toxic | inactive | Active | inhibition [14]: Active; inhibition [15]: Active
4 | CC(=O)O[C@@]1(C(C)=O)CC[C@H]2[C@H]3C=C(C)C4=CC(=O)CC[C@]4(C)[C@H]3CC[C@@]21C | – | – | – | – | – | – | – | – | Activity [16]: Active; Activity [17]: Active
5 | CC/C(=C(\c1ccccc1)c1ccc(OCCN(C)C)cc1)c1ccccc1 [TAMOXIFEN] | Active | Active | Active | Active | Active | Toxic | inactive | Active | inhibition [18]: Active; inhibition [19]: Active; inhibition [20]: Active
